Results published in ChEMBL document CHEMBL1926517, “C-terminal tetrapeptides inhibit Aβ42-induced neurotoxicity primarily through specific interaction at the N-terminus of Aβ42” (J Med Chem, 2011).
Activity calls are given as the source filed them. No cut-off for these calls is given here. Residues, ends and D or L forms follow the SMILES beside them.

Assays:
[1] = test system: PC-12; assay: Neuroprotective activity in rat PC12 cells assessed as inhibition of amyloid-beta (1 to 42)-induced cell death after 24 hrs by MTT assay; format: functional, cell-based; settings: for IC50: PC-12, 24 h
How it was run: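 NGF-differentiated PC-12 cells (100 ng/mL, 48 h) were given 10 μM Aβ42 plus peptide at 1:1, 1:2, 1:5 and 1:10 ratios for 24 h, and read by MTT. Viability was scaled to 1 μM staurosporine full kill (100% loss), with NaOH-matched vehicle and medium as negative controls. IC50 from dose–response, ≥3 independent experiments × 6 replicates, mean ± SEM.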

[2] = test system: PC-12; assay: Neuroprotective activity in rat PC12 cells assessed as inhibition of amyloid-beta (1 to 42)-induced cell death after 24 hrs by LDH release assay; format: functional, cell-based; settings: PC-12, 24 h
How it was run: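 PC-12 cells were differentiated with NGF (100 ng/mL, 48 h), then exposed to Aβ42 alone or Aβ42:peptide mixtures at 1:1, 1:2, 1:5 and 1:10 ratios. Cell death was measured by LDH release (membrane integrity kit). IC50 was taken from the dose–response, ≥3 independent experiments with 6 replicates each, mean ± SEM.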

[3] = Binding affinity to amyloid beta (1 to 42) Try residue at position 30 assessed as change in fluorescence intensity
How it was run: (§1)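 Aβ42 or Y-substituted analogue (5 μM final) mixed with tetrapeptide (50 μM final), HFIP-pretreated, dissolved in 60 mM NaOH (10% of volume) then diluted in 10 mM sodium phosphate pH 7.4. Spun 5,000 g 1 min, concentration confirmed post facto by AAA. Excitation 280 nm, emission 290–400 nm, 22°C, ≥10 scans of ~1 min right after preparation. Buffer subtracted, area under curve normalized to peptide alone. Four independent experiments, mean ± SEM.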

[4] = test system: PC-12; assay: Neuroprotective activity in rat PC12 cells assessed as inhibition of alamethicin-induced cell death after 24 hrs by MTT assay; format: functional, cell-based
How it was run: (§2)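 NGF-differentiated PC-12 cells (100 ng/mL, 48 h) treated 24 h with α-synuclein (15 μM) or alamethicin (4 μM), alone or with a range of tetrapeptide concentrations. MTT read-out. Mean ± SEM of ≥3 independent experiments, 5 replicates per point.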

[5] = Binding affinity to amyloid beta (1 to 42) Try residue at position 1 assessed as change in fluorescence intensity
How it was run: (§3)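 HFIP-pretreated Aβ42 or its Y-substituted analogue (5 μM nominal) was mixed with tetrapeptide (50 μM nominal), taken up in 60 mM NaOH (10% of volume), then diluted with 10 mM sodium phosphate pH 7.4 and spun briefly. Exact concentrations were set afterwards by AAA. Read-out: excitation 280 nm, emission 290–400 nm at 22°C, ≥10 immediate scans. Buffer-subtracted area per micromole was normalized to the analogue alone. Four independent experiments.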

[6] = test system: PC-12; assay: Neuroprotective activity in rat PC12 cells assessed as inhibition of alpha-synuclein-induced cell death after 24 hrs by MTT assay; format: functional, cell-based; how it was run: as §2
[7] = Binding affinity to amyloid beta (1 to 42) Try residue at position 30 assessed as change in fluorescence intensity using N-terminus amidated compound; how it was run: as §3
[8] = test system: PC-12; assay: Neuroprotective activity in rat PC12 cells assessed as inhibition of staurosporine-induced cell death after 24 hrs by MTT assay; format: functional, cell-based
How it was run: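 Differentiated PC-12 cells (NGF 100 ng/mL, 48 h) exposed to 0.2 μM staurosporine, with or without varying tetrapeptide concentrations, for 24 h. Viability was read by MTT. Mean ± SEM, ≥3 independent experiments with 5 replicates per point.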

[9] = Binding affinity to wild type amyloid beta (1 to 42) assessed as change in fluorescence intensity; how it was run: as §1
[10] = test system: PC-12; assay: Neuroprotective activity in rat PC12 cells assessed as inhibition of staurosporine-induced cell death after 24 hrs by MTT assay
[11] = Binding affinity to amyloid beta (1 to 42) Try residue at position 42 assessed as change in fluorescence intensity; how it was run: as §1
[12] = Binding affinity to amyloid beta (1 to 42) Try residue at position 1 assessed as change in fluorescence intensity using C-terminus acetylated compound; how it was run: as §3
[13] = Binding affinity to amyloid beta (1 to 42) Try residue at position 1 assessed as change in fluorescence intensity using N-terminus amidated compound; how it was run: as §3
[14] = Binding affinity to amyloid beta (1 to 42) assessed as change in fluorescence intensity using C-terminus acetylated compound; how it was run: as §3
[15] = Binding affinity to amyloid beta (1 to 42) Try residue at position 20 assessed as change in fluorescence intensity; how it was run: as §1
[16] = Cytotoxicity against rat PC12 cells assessed as cell viability at 1 uM after 24 hrs by MTT assay; format: cell-based, PC-12; settings: read-out: Activity

Q: For `CC[C@H](C)[C@H](NC(=O)[C@@H](NC(=O)[C@H](C)N)C(C)C)C(=O)N[C@@H](C)C(=O)O` (H-AVIA-OH), which Activity [1] is on record?
A: Its Activity is “Dose-dependent effect”.

Q: What about the IC50 [1] of the same compound?
A: Its IC50 is 53 µM.

Q: What about the IC50 [2] of the same compound?
A: Its IC50 is 22 µM.

Q: With `CC[C@H](C)[C@H](NC(=O)[C@@H](NC(=O)[C@@H](N)C(C)C)C(C)C)C(=O)N[C@@H](C)C(N)=O` (H-VVIA-NH2) as the compound, how does the Activity [1] read?
A: The Activity was “Dose-dependent effect”.

Q: And the IC50 [1]?
A: The IC50 was 28 µM.

Q: And the IC50 [2]?
A: Its IC50 is 30 µM.

Q: With `CC[C@H](C)[C@H](NC(=O)[C@H](C)N)C(=O)N[C@H](C(=O)N[C@H](C(N)=O)C(C)C)C(C)C` (H-AIVV-NH2) as the compound, how does the Activity [1] read?
A: The Activity was “Dose-dependent effect”.

Q: With `CC[C@H](C)[C@H](NC(=O)[C@@H](NC(=O)[C@@H](N)C(C)C)C(C)C)C(=O)N[C@@H](C)C(=O)O` as the compound, how does the Activity [3] read?
A: Its Activity is “inactive”.

Q: And the Activity [4]?
A: The Activity was “inactive”.

Q: What about the Flu intensity [5] of the same compound?
A: The Flu intensity was 117%.

Q: And the Activity [6]?
A: Its Activity is “inactive”.

Q: What about the Flu intensity [7] of the same compound?
A: Its Flu intensity is 24%.

Q: And the Activity [1]?
A: Its Activity is “Dose-dependent effect”.

Q: What about the IC50 [1] of the same compound?
A: Its IC50 is 21 µM.

Q: What about the Activity [8] of the same compound?
A: Its Activity is “inactive”.

Q: And the Activity [9]?
A: Its Activity is “inactive”.

Q: What about the Activity [10] of the same compound?
A: Its Activity is “inactive”.

Q: What about the Activity [11] of the same compound?
A: Its Activity is “inactive”.

Q: And the Flu intensity [12]?
A: The Flu intensity was 48%.

Q: And the Flu intensity [13]?
A: Its Flu intensity is 62%.

Q: What about the Flu intensity [14] of the same compound?
A: The Flu intensity was 19%.

Q: What about the Activity [15] of the same compound?
A: The Activity was “inactive”.

Q: For `CC[C@H](C)[C@H](NC(=O)[C@H](C)N)C(=O)N[C@H](C(=O)N[C@H](C(=O)O)C(C)C)C(C)C` (H-AIVV-OH), which Activity [1] is on record?
A: The Activity was “Dose-dependent effect”.

Q: Which viability at 24 h, 1 µM [16] does the source give for `CN[C@@H]1C[C@H]2O[C@@](C)([C@@H]1OC)n1c3ccccc3c3c4c(c5c6ccccc6n2c5c31)C(=O)NC4` [STAUROSPORINE] here?
A: Its viability at 24 h, 1 µM is 100%.

Q: With `CC[C@H](C)[C@H](NC(=O)[C@H](C)NC(=O)[C@@H](N)C(C)C)C(=O)N[C@@H](C)C(=O)O` (H-VAIA-OH) as the compound, how does the Activity [1] read?
A: The Activity was “Dose-dependent effect”.

Q: What about the IC50 [1] of the same compound?
A: The IC50 was 15 µM.

Q: What about the IC50 [2] of the same compound?
A: Its IC50 is 14 µM.
